The record followed here is ChEMBL document CHEMBL4513216, “Probing the Open Global Health Chemical Diversity Library for Multistage-Active Starting Points for Next-Generation Antimalarials” (ACS Infect Dis, 2020).

This data set can be described thus: Toxicity liver stage against HepG2, at 10uM. The class given is cell-based. Also on record: test concentration 10 uM, cell line HepG2-A16-CD81EGFP. To be noted: human, HepG2-A16-CD81EGFP cells; read-out: INHIBITION
The method, boiled down: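 Uninfected HepG2-A16-CD81EGFP cells, 3 × 10^3 per well, 1536-well, plated on prespotted compound at 10 μM final, parasite-free screening media added to match infected plates; puromycin 10 μM positive, DMSO 0.5% negative; run in parallel with 48 h PbLuc assay at 37 °C, 5% CO2; viability by CellTiter-Glo luminescence, normalized to controls.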
On to `OCc1ccc(OCC(F)(F)F)cc1`, for which the cytotoxicity at 10 µM was -11.9%. For `COc1ccc(CN2CCO[C@H]3CN(C(C)=O)CC[C@H]3C2=O)cc1`, the cytotoxicity at 10 µM was -138%. Take `CS(=O)(=O)N1CC[C@@H]2OC(COCC(=O)N3CCCC3)CC[C@@H]21` (stereo not given in full): the cytotoxicity at 10 µM was 1.56%. For `COc1nn(C)c2c1CCCN(C(=O)c1ccc(C)c(F)c1)C2`, the cytotoxicity at 10 µM turned out to be 8.21%. On to `Cn1cc(C[C@H]2[C@H](O)CCN2C(=O)C2CCCC2)cn1`, for which the cytotoxicity at 10 µM was -3.49%.

As for `CN(Cc1cn2c(n1)CN(C(=O)C1CCOCC1)CC2)Cc1ccco1`, the cytotoxicity at 10 µM is -1.46%.

Turning to `CC(=O)N1CCCC(c2ccnc(Nc3cnccn3)c2)C1` (stereo not given), the cytotoxicity at 10 µM is 9.37%.

As to `O=C(c1cscn1)N(CCCO)S(=O)(=O)c1cccs1`, the cytotoxicity at 10 µM is -11.3%. In the case of `Cc1nc(C)c(C(=O)N2Cc3cc(F)ccc3CC2C)o1` (stereo not given), the cytotoxicity at 10 µM is 6.07%. For the compound `CCC(C)(NC(=O)CCN1CCOC1=O)C(=O)OC` (stereo not given), the cytotoxicity at 10 µM is -16%. As to `OCCN(Cc1cccnc1)c1ccc(Br)cn1`, the cytotoxicity at 10 µM amounted to 21.4%. As for `CC(C)NC(=O)CCNC(=O)Nc1cnn(-c2ccccc2Cl)c1`, the cytotoxicity at 10 µM was found to be 1.75%. The figure for `Cn1cccc1C(=O)OCCNC(=O)c1ccccc1` is 14.7%.

As to `Cc1cccc(CNC2CCN(CCc3ccncc3)CC2)c1C`, the cytotoxicity at 10 µM is -9.04%. For `Cc1nn(C)c(C)c1OCC(=O)NCc1cccc(CO)c1`, the cytotoxicity at 10 µM was -7.73%. Next, `O=C(CC1CCCO1)NCCc1ccccc1Br` (stereo not given): 5.63%; `COc1ccccc1-c1csc(NC(=O)N2CCN(C)CC2C)n1` (stereo not given): -3.24%; `O=C(CCCNC(=O)Nc1ccc(F)cc1F)Nc1cn[nH]c1`: 9.19%. For `CCOCC(=O)NCC(C)(O)c1cc(C)oc1C` (stereo not given), the cytotoxicity at 10 µM is 1.85%. Next, `Cc1cc(-c2nc(C3(NC(=O)OC(C)(C)C)CCC3)no2)on1`: 5.98%. Consider `CCN(c1ccc(C(=O)N(Cc2cnn(C)c2)C(C)C)cn1)C(C)C`, for which the cytotoxicity at 10 µM was determined as 16.2%.

`COc1ccccc1OCC(=O)Nc1ncccc1OC(F)F`: the cytotoxicity at 10 µM was 7.25%. The figure for `O=C(CN1CCOCC1)N1CCC2(CCCN(C3CCOCC3)C2=O)C1` (stereo not given) is -129%. For the compound `O=C(NCC1(O)CCCCC1)c1coc(COc2cccc(F)c2)n1`, the cytotoxicity at 10 µM was -136%. As to `CCOCc1nc2c(c(N3CC=CC3)n1)CCN(CC1CC1)CC2`, the cytotoxicity at 10 µM is -21.2%. As to `Cc1ccccc1N1CC(C)N(Cc2ccc(C)c(F)c2F)CC1=O` (stereo not given), the cytotoxicity at 10 µM was -1.66%. `Nc1nc(CCC(=O)N2C[C@@H](CN3CCCC3)C[C@H](CO)C2)n[nH]1`: the cytotoxicity at 10 µM is -0.445%. Consider `Cc1cnn(C(C)C(=O)NCC2CCN(c3cnn(C)c(=O)c3)CC2)c1` (stereo not given), for which the cytotoxicity at 10 µM stood at 2.81%. Next, `Cc1cc2ccccc2n1CCC(=O)N1CCC[C@H]1C(N)=O`: -0.338%; `CCc1cc(N(C)Cc2noc(C(C)C)n2)nc(N2CCOCC2)n1`: 0.515%; `CC(C)N1CCC(CC(=O)N2CCCCC2CCn2cccn2)CC1` (stereo not given): -3.77%.

Take `c1ccc2c(c1)CC(Cc1cc(N3CCCC3)cnn1)CCO2` (stereo not given): the cytotoxicity at 10 µM is -5.5%. On to `CC(C)C(C)n1nccc1NC(=O)Cn1cnc2ccccc21` (stereo not given), for which the cytotoxicity at 10 µM was determined as 10.8%. Regarding `COc1ccc([C@@H]2CN(c3cnccn3)C[C@H]2N(C)C)cc1`, the cytotoxicity at 10 µM was found to be 6.55%.

As for `Cc1cnn(C2CCCN(C(=O)Cc3cn4ccsc4n3)C2)c1` (stereo not given), the cytotoxicity at 10 µM is -4.89%.

As for `COc1ccccc1C(=O)NC(CC(=O)O)c1cccs1` (stereo not given), the cytotoxicity at 10 µM was -0.337%. With `COCCN1C[C@@H]2CN(Cc3ccoc3)CCC[C@]2(C(=O)O)C1`, the cytotoxicity at 10 µM was -139%. Regarding `O=C(NCc1cn2c(n1)CN(Cc1ccccn1)CC2)C1CCC1`, the cytotoxicity at 10 µM is 7.49%. As for `CNC(=O)c1cc2c(nc1NCC1CC1)CCN(S(C)(=O)=O)CC2`, the cytotoxicity at 10 µM worked out at 5.57%. Next, `Cc1ccc(CN2Cc3nccn3CC(Cn3cncn3)C2)s1` (stereo not given): -141%.
